From article PMC8513424 (Laryngoscope Investigative Otolaryngology, 2021)
Where two headings read alike, the source gives them in different places.

Experiments:
Ben‐Men‐1 xenograft = settings: cited from earlier work
[1] = system: patients with NF2 or sporadic meningioma; assay: Pilot 1 safety and tolerability; format: in vivo, human
In short: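 Pilot 1 was a subset of a phase I, 3 + 3 dose-escalation study of the oral test compound in solid tumors. Dosing started at 30 mg three times weekly for 3 weeks, then 1 week off, per 28-day cycle. Adults (≥18 y, ECOG 0-1) had NF2-associated or sporadic VS/meningioma with ≥15% volumetric growth on pre-enrollment MRI. Toxicities were graded by CTCAE v4.0.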

primary meningioma cells = settings: read-out: IC50, primary meningioma cells; cited from earlier work
VS and meningioma cells = settings: cited from earlier work
[2] = system: patients with sporadic VS or meningioma; assay: Pilot 2 safety and tolerability; format: in vivo, human
In short: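 Phase 0 pre-surgical study: 40 mg of the test compound orally three times weekly for 3 weeks before planned VS/meningioma resection. Adults >18 y had ECOG 0-1, normal organ and marrow function, and could swallow capsules. Excluded were pregnancy, malabsorption, chronic corticosteroids, prolonged QT, active infection, and concurrent antineoplastic therapy or radiotherapy.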

[3] = system: AKT phosphorylation in primary human VS cells; assay: AKT phosphorylation in primary VS cells; format: cell-based; settings: Figure S2
human VS cells = settings: cited from earlier work
[4] = system: p‐AKT, p‐S6 and p‐ERK in VS and meningioma; assay: Pilot 2 fluorescent Western blotting of resected tumors; format: in vivo, human
In short: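 Patients took 40 mg of the test compound orally three times weekly for 3 weeks before resection. VS were split into peripheral capsule and center. Tumor lysates were run on fluorescent Western blots for p-AKT, total AKT, p-S6, total S6, p-ERK and total ERK. Phospho/total ratios were expressed as percent of an untreated banked VS or meningioma set as 100%.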

schwannoma xenografts = settings: cited from earlier work
[5] = Stability in whole blood kept on ice; format: in vitro ADME
[6] = system: hearing of patients with NF2; assay: Pilot 1 audiograms; format: in vivo, human
[7] = system: patients with advanced solid tumors; settings: cited from earlier work
[8] = day one, cited from earlier work
[9] = Pilot 2 intra‐tumoral AR‐42 concentration by LC‐MS/MS; format: in vivo, human
In short: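 The oral test compound was given at 40 mg three times weekly for 3 weeks before resection. Each VS was divided into peripheral capsule and center, and samples were frozen quickly. Drug was measured by LC-MS/MS against a standard curve of known concentrations, as the mean of three runs. Tumor:plasma ratio = capsule or center concentration ÷ pre-anesthesia plasma concentration.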

[10] = Patient # 2.7 (meningioma), 40 mg

In the case of `CC(C)[C@H](C(=O)Nc1ccc(C(=O)NO)cc1)c1ccccc1` [AR‐42], the Meningioma tumor volumes (Ben‐Men‐1 xenograft) is given as “markedly diminished meningioma tumor volumes”, the “Tumor return after treatment” value (Ben‐Men‐1 xenograft; followed 6 months post‐treatment) is given as “tumors did not return” and the “Dose‐limiting toxicity” value ([1]; Patient 1.7, 80 mg, after 10 days of treatment, or 5 doses) is given as “grade 4 psychiatric disorder”. The Tolerability ([1]; Pilot 1, 60 mg) was “generally well tolerated”, the “Arrhythmias or QT prolongations” value ([1]; Pilot 1, 60‐80 mg) was “no reported arrhythmias or QT prolongations of any grade” and the IC50 (primary meningioma cells) was 1500 nM. The Apoptosis (VS and meningioma cells) was “triggered apoptosis”, the Cell cycle effect (VS and meningioma cells) was “induced cell‐cycle arrest at G2/M” and the “p‐AKT levels” value (VS and meningioma cells) was “decreased p‐AKT levels”. For the same compound, the “Arrhythmias or QT changes” value ([2]; Pilot 2, 40 mg) was “no arrhythmias or QT changes”, the “Grade 3 or 4 toxicities” value ([2]; Pilot 2, 3 weeks at 40 mg) was “no grade 3 or 4 toxicities” and the “AKT phosphorylation in primary human VS cells” value [3] was “reduced AKT phosphorylation”. For the same compound, the IC50 (human VS cells; read-out: IC50, growth inhibition of human VS cells) was 500 nM, the IC50 (human VS cells; read-out: IC50 for schwannomas, previous in vitro studies) was roughly 500 nM and the “p‐S6 in meningioma” value ([4]; Patient 2.7, vs untreated meningioma) was “reduction in p‐S6”. The “p‐AKT in meningioma” value ([4]; Patient 2.7, vs untreated meningioma tumors) was “not reduced”, the “Levels of p‐ERKs and p‐S6 in AR‐42‐treated VS” value ([4]; vs untreated VS, 40 mg) was “substantially reduced in three of four” and the “p‐AKT levels in AR‐42‐treated VS tumors” value ([4]; vs untreated VS, 40 mg) was “decreased p‐AKT levels in three of four”. For the same compound, the “AKT activation in schwannoma xenografts” value (schwannoma xenografts) was “decreased AKT activation”, the “Apoptosis in schwannoma xenografts” value (schwannoma xenografts) was “induced apoptosis” and the “Growth of schwannoma xenografts” value (schwannoma xenografts) was “inhibited the growth of schwannoma xenografts”. For the same compound, the “Time stable in blood kept on ice” value [5] was “more than 4 hours”, the “Pure tone average (PTA) after treatment” value ([6]; Patient 1.6, from 17 db at initiation) was 55 db and the “Measurable hearing in the contralateral ear on AR‐42” value ([6]; patients 1.1, 1.4 and 1.7) was “remained stable”. For the same compound, the “Dose‐limiting toxicities (DLTs)” value ([7]; 30, 60 or 80 mg orally) was “grade 3 thrombocytopenia and grade 4 psychosis”, the “Median progression‐free survival” value ([7]; NF2 and non‐NF2 meningioma subset, RECIST, 95% CI: 1.9—not reached) was 9.1 months and the “Most common treatment‐related adverse events” value [7] was “cytopenias, fatigue, and nausea”. For the same compound, the “Recommended phase II dose” value ([7]; daily, three times weekly for 3 weeks of a 28‐day cycle) was 60 mg, the “Mean maximal plasma concentration” value ([8]; 60 mg dose) was 1.48 (±0.38) μM and the Maximum plasma concentration ([8]; Patient 1.7, 80 mg dose) was 3.25 µM. The “Concentration in meningioma capsule” value ([9]; 40 mg) was 5300 nM, the “Concentration in meningioma tumor center” value ([9]; 40 mg) was 1800 nM and the “Concentrations of AR‐42 in VS” value ([9]; 40 mg) was 230 to 620 nM. For the same compound, the “Concentration in tumors, Capsule” value ([9]; Patient # 2.1 (VS), 40 mg) was 624.2 nM, the “Concentration in tumors, Center” value ([9]; Patient # 2.1 (VS), 40 mg) was 577.0 nM and the “Concentration in tumors, Capsule” value ([9]; Patient # 2.2 (VS), 40 mg) was 429.4 nM. For the same compound, the “Concentration in tumors, Center” value ([9]; Patient # 2.2 (VS), 40 mg) was 586.6 nM, the “Concentration in tumors, Capsule” value ([9]; Patient # 2.4 (VS), 40 mg) was 230.6 nM and the “Concentration in tumors, Center” value ([9]; Patient # 2.4 (VS), 40 mg) was 289.0 nM. For the same compound, the “Concentration in tumors, Capsule” value ([9]; Patient # 2.6 (VS), 40 mg) was 16.2 nM, the “Concentration in tumors, Center” value ([9]; Patient # 2.6 (VS), 40 mg) was 7.1 nM and the “Concentration in tumors, Capsule” value [9, 10] was 5296.6 nM. For the same compound, the “Concentration in tumors, Center” value [9, 10] was 1766.2 nM, the “Meningioma (subject 2.7) AR‐42 level higher than the VS” value ([9]; WHO grade I meningioma) was 10 fold and the “AR‐42 concentrations in tumors compared with plasma” value ([9]; all tumors, Pilot 2, 40 mg) was “higher”.
